Tests used:
Carbonic anhydrase 9 = Carbonic anhydrase 9 (Homo sapiens, UniProt Q16790)
Carbonic anhydrase 2 = Carbonic anhydrase 2 (Homo sapiens, UniProt P00918); experiment: Inhibition of human recombinant carbonic anhydrase 2 expressed in Escherichia coli by stopped flow CO2 hydration assay
Carbonic anhydrase 1 = Carbonic anhydrase 1 (Homo sapiens, UniProt P00915); experiment: Inhibition of human recombinant carbonic anhydrase 1 expressed in Escherichia coli by stopped flow CO2 hydration assay
MCF7 [1] = experiment: Antiproliferative activity against human MCF7 cells measured after 48 hrs under hypoxia condition by MTT assay; assay type: functional, cell-based; settings: MCF7, 48 h
Procedure, shortened: (§1)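 MCF-7 (ATCC) grown in DMEM with 10% heat-inactivated FBS, 1% L-glutamine (2.5 mM), HEPES (10 mM), 50 µg/mL gentamycin, at 37 C, 5% CO2. Hypoxia induced chemically with CoCl2 (100 µM); normoxic cells without it. Viability by MTT colorimetric assay after 48 h exposure; IC50 is the concentration giving 50% growth inhibition relative to untreated controls.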

MCF7 [2] = experiment: Antiproliferative activity against human MCF7 cells measured after 48 hrs under normoxia condition by MTT assay; assay type: functional, cell-based; settings: MCF7, 48 h
Procedure, shortened: as §1

MCF7 [3] = experiment: Induction of cell cycle arrest in human MCF7 cells assessed as accumulation at G2/M phase at IC50 after 24 hrs by propidium iodide staining based flow cytometric analysis (reference value: 2.37%); assay type: functional
MCF7 [4] = experiment: Induction of apoptosis in human MCF7 cells assessed as total apoptotic cells by Annexin V-FITC/propidium iodide staining based flow cytometry (reference value: 1.54%); assay type: functional
MCF7 [5] = experiment: Induction of cell cycle arrest in human MCF7 cells assessed as accumulation at S phase at IC50 after 24 hrs by propidium iodide staining based flow cytometric analysis (reference value: 41.36%); assay type: functional
MCF7 [6] = experiment: Induction of apoptosis in human MCF7 cells assessed as early apoptotic cells by Annexin V-FITC/propidium iodide staining based flow cytometry (reference value: 1.05%); assay type: functional
MCF7 [7] = experiment: Induction of apoptosis in human MCF7 cells assessed as necrotic cells by Annexin V-FITC/propidium iodide staining based flow cytometry (reference value: 0.35%); assay type: functional
MCF7 [8] = experiment: Induction of cell cycle arrest in human MCF7 cells assessed as accumulation at Pre-G1 phase at IC50 after 24 hrs by propidium iodide staining based flow cytometric analysis (reference value: 1.89%); assay type: functional
MCF7 [9] = experiment: Induction of cell cycle arrest in human MCF7 cells assessed as accumulation at G0/G1 phase at IC50 after 24 hrs by propidium iodide staining based flow cytometric analysis (reference value: 56.27%); assay type: functional
MCF7 [10] = experiment: Induction of apoptosis in human MCF7 cells assessed as late apoptotic cells by Annexin V-FITC/propidium iodide staining based flow cytometry (reference value: 0.49%); assay type: functional

Chain of Carbonic anhydrase 1 (P00915 whole entry): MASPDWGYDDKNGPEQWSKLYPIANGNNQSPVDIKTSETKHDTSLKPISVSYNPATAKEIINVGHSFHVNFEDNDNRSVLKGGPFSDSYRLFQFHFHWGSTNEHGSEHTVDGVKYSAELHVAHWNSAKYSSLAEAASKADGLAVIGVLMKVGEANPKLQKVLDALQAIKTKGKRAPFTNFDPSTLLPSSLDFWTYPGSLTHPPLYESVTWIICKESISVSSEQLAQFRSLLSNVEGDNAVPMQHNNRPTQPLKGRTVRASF

SMILES | Ki (Carbonic anhydrase 9) [nM] | Ki (Carbonic anhydrase 2) [nM] | Ki (Carbonic anhydrase 1) [nM] | further results
NS(=O)(=O)c1ccc(N/N=C/c2ccc(-n3nnc4ccccc43)cc2)cc1 | 46.3 | 94.6 | 240 | 
NS(=O)(=O)c1ccc(C(=O)N/N=C/c2ccc(N3CCOCC3)cc2)cc1 | 8.6 | 15.6 | 175 | 
NS(=O)(=O)c1ccc(C(=O)N/N=C/c2ccc(-n3nnc4ccccc43)cc2)cc1 | 23.7 | 62.3 | 357 | 
C/C(=N\Nc1ccc(S(N)(=O)=O)cc1)c1ccc(N2CCCCC2)cc1 | 7.2 | 69.2 | 111 | 
NS(=O)(=O)c1ccc(N/N=C/c2ccc(N3CCCCC3)cc2)cc1 | 20.9 | 24 | 101 | 
NS(=O)(=O)c1ccc(C(=O)N/N=C/c2ccc(N3CCCCC3)cc2)cc1 | 3.3 | 9.3 | 153 | 
NS(=O)(=O)c1ccc(C(=O)N/N=C/c2ccc(N3CCCC3)cc2)cc1 | 3.1 | 12.5 | 347 | 
NS(=O)(=O)c1ccc(N/N=C/c2ccc(N3CCCC3)cc2)cc1 | 19.4 | 29.9 | 96.2 | 
C/C(=N\Nc1ccc(S(N)(=O)=O)cc1)c1ccc(N2CCCC2)cc1 | 18.3 | 57.7 | 95.4 | 
C/C(=N\Nc1ccc(S(N)(=O)=O)cc1)c1ccc(N2CCOCC2)cc1 | 8.9 | 65.6 | 149 | 
C/C(=N\NC(=O)c1ccc(S(N)(=O)=O)cc1)c1ccc(N2C(=O)c3c(Cl)c(Cl)c(Cl)c(Cl)c3C2=O)cc1 | 17.3 |  |  | 
NS(=O)(=O)c1ccc(N/N=C/c2ccc(N3CCOCC3)cc2)cc1 | 16.5 | 34.5 | 87.4 | 
C/C(=N\Nc1ccc(S(N)(=O)=O)cc1)c1ccc(N2CCN(C)CC2)cc1 | 2 | 89.5 | 266 | IC50 (MCF7 [1]): 17.3 µM; IC50 (MCF7 [2]): 7.72 µM
NS(=O)(=O)c1ccc(N/N=C/c2ccc(-n3ccnc3)cc2)cc1 | 14.6 | 17.9 | 76.8 | 
NS(=O)(=O)c1ccc(C(=O)N/N=C/c2ccc(-n3ccnc3)cc2)cc1 | 10.1 | 8.2 | 130 | IC50 (MCF7 [1]): 8.53 µM; Activity (MCF7 [3]): 33.85%; Activity (MCF7 [4]): 16.22%; Activity (MCF7 [5]): 29.66%; Activity (MCF7 [6]): 4.29%; Activity (MCF7 [7]): 3.14%; Activity (MCF7 [8]): 19.36%; Activity (MCF7 [9]): 36.49%; IC50 (MCF7 [2]): 3.32 µM; Activity (MCF7 [10]): 11.93%
